This note sets out measurements from PubChem BioAssay.

Calls of active or inactive are those of the source.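 Rule for the calls, unless noted: active = inhibition at or above 50% at 10 µM; inactive = inhibition below 50%.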

A short description of experiment [1]: inhibitors of TNFa-induced NFkB p65 translocation, primary screen, imaging, HUVEC, MLSMR starter and 10KST1 sets (AID 438;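 active = inhibition above 20% together with a positive visual image hit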;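 note: compound added about 3h40 before a 20 min TNFalpha stimulation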;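 for inhibition: signal is the nuclear over cytoplasmic p65 intensity ratio per well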). Particulars: HUVEC TNFa-induced p65 nuclear translocation; cell count: measured here: nuclei count (cytotoxicity indicator), at 2.08 µM; inhibition: at 2 µM, stronger effect = higher value, 0% TNFa-plus-vehicle, 100% no-TNFa wells.
Experiment [2] can be described thus: inhibitors of mutant huntingtin aggregation, primary screen, imaging, exon1htt(103Q)mCFP cells, high-content imaging (AID 483;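 active = visual image review flags a hit and inhibition of aggregation exceeds 20%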;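 note: compound exposure lasted 3 days before fixation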;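 for nuclei count: percent of the per-plate median nuclei count of sample wells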). Particulars: exon1htt(103Q)mCFP cell line, aggregate imaging, at 2 µM; inhibition of aggregation: stronger effect = higher value; nuclei count: measured here: cell count, toxicity.
Experiment [3] is described as follows: inhibitors of E-selectin induction by TNFa, primary screen, imaging, HUVEC, immunofluorescence, MLSMR starter and 10KST1 sets (AID 487;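 active = visually confirmed hit in the image check and inhibition above 20%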;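 for inhibition: signal is fraction of cell area covered by stained E-selectin grains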;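 for nuclei count: 100% = median nuclei count of all wells on the same plate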). Particulars: HUVEC TNFalpha-induced E-selectin immunofluorescence imaging, at 2 µM; inhibition: stronger effect = higher value; nuclei count: measured here: cell number, toxicity.
The target in experiment [4] is Voltage-gated potassium channel subunit beta-2 (Rattus norvegicus) (UniProt P62483). Nature of the experiment: KvBeta enzyme negative modulators, primary screen, biochemical, NADPH fluorescence (AID 622;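 active = fluorescence slope higher than the sample average by over 3 SD, cut at about -0.22 in these data, passing the limit was not always enough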;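 note: slope of raw intensity against log time taken from 70 to 1610 s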). Particulars: recombinant KvBeta, 4-cyanobenzaldehyde reduction, at 10 µM, stronger effect = higher value.
Experiment [5] has the same target. Nature of the experiment: KvBeta positive modulators, primary screen, biochemical, NADPH fluorescence (AID 623;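 active = NADPH fluorescence slope more negative than the mean of all samples by about 3 SD, 99.7% confidence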;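 note: fluorescence intensity change per second fitted from 20 to 320 s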). Particulars: Recombinant KvBeta, NADPH fluorescence decrease slope, 10 min; at 10 µM; stronger effect = lower value.
Experiment [6] addresses Muscarinic acetylcholine receptor M4 (Homo sapiens) (UniProt P08173). Nature of the experiment: compounds altering M4/GIRK thallium flux, either direction, primary screen, M4 allosteric agonist project, cell-based, HEK293 M4/GIRK, BTC-AM (AID 625;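 active = fluorescence slope after compound addition differing from the mean of all tested samples at 99.7% confidence, mostly higher but some lower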;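 note: thallium influx through GIRK channels coupled to M4 in HEK293 cells with BTC-AM dye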). The following applies: at 10 µM, actives lie on both sides. Put shortly:
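System: HEK293 cells with M4 receptor and GIRK channels | Incubation: Cells overnight at 37 °C, BTC-AM loading 1 h, reads 2 min total | Technique: Kinetic BTC-AM fluorescence sampled at 1 Hz, 10 s pre-addition baseline | Measure: Post-addition slope, 15–24 s, of baseline-normalized fluorescence | Control set: Carbachol positive, DMSO negative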

Experiment [7] is described as follows: inhibitors of Sendai virus-induced IRF3 signaling, primary screen, TLR/RLR signaling modifier project, cell-based, Sendai virus stimulus, luciferase, 10K MLSCN set (AID 602276).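 Note: firefly luciferase from ISG56 promoter only with Renilla not read in this screen; 0% = Sendai virus plus DMSO and 100% = medium plus DMSO without virus.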 Particulars: HEK293 RL24 IRF3 luciferase reporter, at 10 µM, stronger effect = higher value.
Experiment [8] can be described thus: inhibitors of poly I:C-induced TLR3 signaling, primary screen, cell-based, poly I:C stimulus, luciferase, 10K MLSCN set (AID 602277;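 active = inhibition of the reporter signal at or above 50%; inactive = inhibition below 50%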). Particulars: HEK293-TLR3 RL24 IRF3 luciferase reporter, at 10 µM, stronger effect = higher value.

Sequence of Muscarinic acetylcholine receptor M4 (Homo sapiens) (P08173 whole entry, looked up): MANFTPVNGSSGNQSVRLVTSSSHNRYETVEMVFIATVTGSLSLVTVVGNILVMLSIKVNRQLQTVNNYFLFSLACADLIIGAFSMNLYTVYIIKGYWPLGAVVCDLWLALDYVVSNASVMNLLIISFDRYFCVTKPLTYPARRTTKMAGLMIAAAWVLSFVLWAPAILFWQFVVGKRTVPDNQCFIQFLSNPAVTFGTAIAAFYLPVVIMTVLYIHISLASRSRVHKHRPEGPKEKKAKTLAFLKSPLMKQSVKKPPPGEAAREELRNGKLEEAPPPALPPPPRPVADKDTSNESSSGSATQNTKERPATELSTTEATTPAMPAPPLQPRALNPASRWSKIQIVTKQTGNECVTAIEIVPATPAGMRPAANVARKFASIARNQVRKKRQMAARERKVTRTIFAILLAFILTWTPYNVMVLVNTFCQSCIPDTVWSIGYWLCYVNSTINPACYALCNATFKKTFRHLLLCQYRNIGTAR
Sequence of Voltage-gated potassium channel subunit beta-2 (Rattus norvegicus) (P62483 whole entry, looked up): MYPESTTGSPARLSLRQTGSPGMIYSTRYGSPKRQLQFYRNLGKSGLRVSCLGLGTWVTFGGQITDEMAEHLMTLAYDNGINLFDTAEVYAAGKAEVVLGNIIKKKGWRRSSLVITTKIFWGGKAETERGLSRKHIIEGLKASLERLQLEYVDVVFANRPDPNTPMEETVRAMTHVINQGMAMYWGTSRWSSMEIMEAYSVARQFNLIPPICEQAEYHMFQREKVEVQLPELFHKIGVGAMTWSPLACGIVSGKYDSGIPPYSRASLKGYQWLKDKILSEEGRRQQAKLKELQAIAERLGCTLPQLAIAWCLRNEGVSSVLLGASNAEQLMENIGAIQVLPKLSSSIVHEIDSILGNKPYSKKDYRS

Regarding `COCCn1c(NCc2ccc(C)cc2)nc2c1c(=O)[nH]c(=O)n2C`, the cell count in experiment [1] is 848. The inhibition in experiment [1] was 6.8% (inactive); in experiment [3], 9.9% (inactive); in experiment [7] it was 7.9% (inactive); in experiment [8], 13.3% (inactive). The inhibition of aggregation in experiment [2] is 29.4% (inactive). The nuclei count was 91.9% in experiment [2] and 110% in experiment [3]. For the same compound, the fluorescence slope in experiment [4] was -0.543 (inactive); in experiment [6], 0.00577 (inactive). Also, the NADPH fluorescence slope in experiment [5] is -2.1e-05 (inactive).

In the case of `CCn1c(CC(=O)Nc2cccc(OC)c2)nnc1SCC(=O)Nc1nccs1`, the cell count in experiment [1] turned out to be 835. Besides, the inhibition in experiment [1] is 4.3% (inactive); in experiment [3], -129% (inactive); in experiment [7], 4.04% (inactive); in experiment [8] it was 21.5% (inactive). Also, the inhibition of aggregation in experiment [2] was 8.8% (inactive). For the same compound, the figures for the nuclei count in experiment [2] and in experiment [3] were 103% and 112%, respectively. Further, the fluorescence slope in experiment [4] is -0.545 (inactive); in experiment [6], 0.00415 (inactive). The NADPH fluorescence slope in experiment [5] was -3.8e-05 (inactive).

With `CCOC(=O)N1CCC(O)(c2cc(C)c(C)cc2C)CC1`, the cell count in experiment [1] came to 494. Besides, the inhibition is -1.1% (inactive) in experiment [1], -16% (inactive) in experiment [3], 16.2% (inactive) in experiment [7] and -0.7% (inactive) in experiment [8]. Moreover, in experiment [2], the inhibition of aggregation is -15.6% (inactive). Moreover, the nuclei count turned out to be 93% in experiment [2] and 112% in experiment [3]. Besides, the fluorescence slope is -0.316 (inactive) in experiment [4] and 0.00607 (inactive) in experiment [6]. For the same compound, the NADPH fluorescence slope in experiment [5] is -2.5e-05 (inactive).

Consider `O=C(Nc1ccc(N2CCOCC2)cc1)c1cccc(S(=O)(=O)N2CCCC2)c1`, for which the cell count in experiment [1] amounted to 401. Also, the inhibition in experiment [1] is -0.5% (inactive); in experiment [3] it was -31.6% (inactive); in experiment [7], 12.2% (inactive); in experiment [8], 9.44% (inactive). Further, the inhibition of aggregation in experiment [2] was 6.3% (inactive). Further, the nuclei count is 106% in experiment [2] and 110% in experiment [3]. Besides, the fluorescence slope is -0.309 (inactive) in experiment [4] and 0.00454 (inactive) in experiment [6]. For the same compound, the NADPH fluorescence slope in experiment [5] is -3.6e-05 (inactive).

Regarding `CCOC(=O)Nc1sc(=S)n(C)c1C`, the cell count in experiment [1] was 719. For the same compound, the inhibition was -12.5% (inactive) in experiment [1], 15.9% (inactive) in experiment [3], 12.9% (inactive) in experiment [7] and 28.8% (inactive) in experiment [8]. The inhibition of aggregation in experiment [2] is -2.4% (inactive). Besides, the results for the nuclei count in experiment [2] and in experiment [3] were 95.3% and 95.4%, respectively. Moreover, the fluorescence slope is -0.545 (inactive) in experiment [4] and 0.00684 (inactive) in experiment [6]. Further, the NADPH fluorescence slope in experiment [5] was 2.1e-05 (inactive).

For `Nc1nc(CN2CCOCC2)cs1`, in experiment [1], the cell count was 650. For the same compound, the inhibition in experiment [1] is -4.8% (inactive); in experiment [3], 14.6% (inactive); in experiment [7], 15.2% (inactive); in experiment [8], 14.7% (inactive). In experiment [2], the inhibition of aggregation is 7.7% (inactive). The nuclei count in experiment [2] worked out at 104%; in experiment [3], 113%. For the same compound, the fluorescence slope in experiment [4] was -0.577 (inactive); in experiment [6] it was 0.00598 (inactive). Further, the NADPH fluorescence slope in experiment [5] is -2.3e-05 (inactive).

Consider `O=C(NCc1ccco1)C1CCN(C(=O)c2cc3sccc3n2Cc2ccc(F)cc2)CC1`, for which the cell count in experiment [1] is 571. Moreover, the inhibition in experiment [1] was -16.7% (inactive); in experiment [3], -27.8% (inactive); in experiment [7], 17.8% (inactive); in experiment [8], 27.2% (inactive). Besides, the inhibition of aggregation in experiment [2] was -0.6% (inactive). The results for the nuclei count in experiment [2] and in experiment [3] were 122% and 101%, respectively. Also, the fluorescence slope in experiment [4] was -0.381 (inactive); in experiment [6], 0.00956 (inactive). In experiment [5], the NADPH fluorescence slope was -4.5e-05 (inactive).

Consider `Cc1cc(SCC(N)=O)nc(SCC(=O)c2ccccc2)n1`, for which, in experiment [1], the cell count was 584. In addition, the inhibition is -3.3% (inactive) in experiment [1], 16.8% (inactive) in experiment [3], 10.5% (inactive) in experiment [7] and 21% (inactive) in experiment [8]. In addition, in experiment [2], the inhibition of aggregation was -8.2% (inactive). Besides, the nuclei count in experiment [2] turned out to be 105%; in experiment [3], 91.6%. Moreover, the fluorescence slope in experiment [4] is -0.585 (inactive); in experiment [6] it was 0.00307 (inactive). Moreover, the NADPH fluorescence slope in experiment [5] is -5.2e-05 (inactive).

`O=C(CN1C(=O)c2cccc3cccc1c23)Nc1ccccc1C(=O)NCc1ccco1`: in experiment [1], the cell count worked out at 584. In addition, the inhibition in experiment [1] was -29.6% (inactive); in experiment [3], -37.6% (inactive); in experiment [7] it was 8.08% (inactive); in experiment [8], 13.4% (inactive). In experiment [2], the inhibition of aggregation was -3.5% (inactive). Also, the results for the nuclei count in experiment [2] and in experiment [3] were 98.7% and 105%, respectively. The fluorescence slope in experiment [4] is -0.0129 (inactive); in experiment [6] it was 0.00606 (inactive). Besides, in experiment [5], the NADPH fluorescence slope was -5.3e-06 (inactive).

Regarding `O=S(=O)(c1ccc(OCC(O)CN2CCN(c3ccccc3)CC2)cc1)N1CCOCC1` (centres undefined), the cell count in experiment [1] turned out to be 603. Further, the inhibition in experiment [1] is -34.9% (inactive); in experiment [3] it was -19.7% (inactive); in experiment [7], 13.5% (inactive); in experiment [8] it was -5.1% (inactive). Moreover, the inhibition of aggregation in experiment [2] was -19.9% (inactive). Also, the values for the nuclei count in experiment [2] and in experiment [3] were 104% and 108%, respectively. Moreover, the values for the fluorescence slope in experiment [4] and in experiment [6] were -0.214 (inactive) and 0.00626 (inactive), respectively. Also, the NADPH fluorescence slope in experiment [5] is -1.7e-05 (inactive).

With `CN(C(=O)c1c(Cl)nc2sccn12)C1CCCCC1`, the cell count in experiment [1] is 456. The inhibition was 9.8% (inactive) in experiment [1], -498% (inactive) in experiment [3], 10.8% (inactive) in experiment [7] and 6.58% (inactive) in experiment [8]. Further, in experiment [2], the inhibition of aggregation is -13.5% (inactive). For the same compound, the nuclei count in experiment [2] was 104%; in experiment [3] it was 162%. The fluorescence slope in experiment [4] is -0.464 (inactive); in experiment [6] it was 0.00592 (inactive). The NADPH fluorescence slope in experiment [5] was -5.9e-05 (inactive).

In the case of `CC(NC(=O)OCc1ccccc1)C(=O)N1CC(O)CC1C(=O)O` (centres undefined), the cell count in experiment [1] came out at 280. Besides, the inhibition in experiment [1] is 0.9% (inactive); in experiment [3] it was 26.8% (inactive); in experiment [7], 16.9% (inactive); in experiment [8], 22.2% (inactive). Further, the inhibition of aggregation in experiment [2] was 2.6% (inactive). Moreover, the values for the nuclei count in experiment [2] and in experiment [3] were 79.3% and 85.4%, respectively. Also, the fluorescence slope in experiment [4] is -0.562 (inactive); in experiment [6], 0.00618 (inactive). The NADPH fluorescence slope in experiment [5] was -1.6e-05 (inactive).

For the compound `COc1ccc(CC(=O)NCc2ccccc2)cc1S(=O)(=O)N1CCOCC1`, in experiment [1], the cell count was found to be 404. Besides, the inhibition in experiment [1] was -3.1% (inactive); in experiment [3], -26.1% (inactive); in experiment [7] it was 18.6% (inactive); in experiment [8] it was 21.9% (inactive). Moreover, the inhibition of aggregation in experiment [2] is -17.5% (inactive). The nuclei count in experiment [2] was 104%; in experiment [3] it was 110%. Besides, the fluorescence slope is -0.583 (inactive) in experiment [4] and 0.00498 (inactive) in experiment [6]. The NADPH fluorescence slope in experiment [5] was -1.6e-05 (inactive).

For `Cc1ccc(C(C)C)c(OCc2nnc(SCC(=O)Nc3ncc(C)s3)n2C)c1`, in experiment [1], the cell count worked out at 663. Further, the inhibition is 0.5% (inactive) in experiment [1], -36.3% (inactive) in experiment [3], 9.43% (inactive) in experiment [7] and 12.4% (inactive) in experiment [8]. In addition, the inhibition of aggregation in experiment [2] is -35.5% (inactive). The nuclei count in experiment [2] and in experiment [3] was 108% each time. Also, the fluorescence slope in experiment [4] is -0.545 (inactive); in experiment [6], 0.00564 (inactive). For the same compound, the NADPH fluorescence slope in experiment [5] is -3.2e-05 (inactive).
